Results reported in PubChem BioAssay.
Activity calls are given as the source filed them.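 The calls were made as follows, unless noted: active = viability at or below 10% of carrier control in both of two separate runs; inconclusive = viability at or below 10% in only one of the two runs; inactive = the rest.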

Legend:
[1] = Her2 expression decrease, cell viability multiplex – SKBR3 breast tumor cells, AlphaScreen, ATP viability, primary screen (AID 461;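 active = Her2 level under about 52% in both replicate screens, with viability over 70% of control, limit read from the data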;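 as to Her2 level: lower value means less Her2 protein in the cells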;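 as to viability: percent of carrier control wells set as 100% viability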); settings: SKBR3 Her2 protein level, 18-24 h, measured here: SKBR3 viability, ATP luminescence, at 10 µM
[2] = biological target: Receptor tyrosine-protein kinase erbB-2 (Homo sapiens) (UniProt P04626); assay: as above; settings: 18-24 h, at 10 µM, stronger effect = lower value
[3] = reduced viability of SK-BR-3 breast cancer cells – cell-based, 24 h, human, pilot screen (AID 572); settings: SK-BR-3 viability, CellTiter-Glo luminescence, at 10 µM, stronger effect = lower value;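 also: compound exposure lasted between 18 and 24 h rather than exactly 24 h; 100% = carrier-treated control wells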
[4] = HUVEC growth inhibition – cell-based, human, primary screen (AID 575;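 active = viability at or below 30% in both replicate assays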;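 also: 100% = median of untreated cell wells with 0.1% DMSO on each plate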); settings: HUVEC proliferation, CellTiter-Glo luminescence, 72 h; at 10 µM; stronger effect = lower value
Method in brief: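 System: primary human umbilical vein endothelial cells; Quantity: 1250 endothelial cells in each well; Buffer or medium: supplemented EBM, 2% fetal bovine serum; Doses: one dose, 10 µM final, 0.1% DMSO; Incubation: 72 h compound incubation; Technique: ATP-based CellTiter-Glo luminescent read; Evaluation: percent of median DMSO-control luminescence; Controls: vehicle and MePR control wells.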

[5] = H69AR cell proliferation blockers – human, duplicate replicates, primary screen (AID 580;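 active = viability at or under a set limit in both replicates, limit being median viability minus 3 SD, cut at about 48% in these data, passing the limit was not always enough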;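 also: 100% = mean luminescence of untreated wells and 0% = no signal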); settings: H69AR lung tumor cells viability, ATP luminescence, 72 h; at 10 µM; stronger effect = lower value
[6] = MRP1 drug-resistance reversers in H69AR cells – cell-based, doxorubicin co-treatment, pilot screen (AID 601;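 active = viability loss from added drug above about 55%, and viability with drug at most 40%, in both replicates, limit read from the data, passing the limit was not always enough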); settings: CellTiter-Glo, 72 h, at 10 µM; for differential viability (reversal): stronger effect = higher value
[7] = yeast transport mutant growth inhibition pilot in 384-well plates, post-Golgi transport modulator project (AID 636; in the data active = inhibition above about 31%); settings: absorbance 615 nm, about 18 h, stronger effect = higher value
[8] = growth suppression of yeast trafficking mutant, preliminary HTS, modulators of trafficking downstream of Golgi apparatus project, 1536-format plate, OD 615 nm (AID 637; in the data active = inhibition above about 30%); settings: yeast transport mutant growth, absorbance 615 nm, 18 h; stronger effect = higher value
[9] = H69AR cells + 2 uM doxorubicin, measured here: viability with 2 uM doxorubicin, stronger effect = lower value
[10] = H69AR cells, compound alone cytotoxicity

Sequence of Receptor tyrosine-protein kinase erbB-2 (Homo sapiens) (P04626 whole entry, looked up): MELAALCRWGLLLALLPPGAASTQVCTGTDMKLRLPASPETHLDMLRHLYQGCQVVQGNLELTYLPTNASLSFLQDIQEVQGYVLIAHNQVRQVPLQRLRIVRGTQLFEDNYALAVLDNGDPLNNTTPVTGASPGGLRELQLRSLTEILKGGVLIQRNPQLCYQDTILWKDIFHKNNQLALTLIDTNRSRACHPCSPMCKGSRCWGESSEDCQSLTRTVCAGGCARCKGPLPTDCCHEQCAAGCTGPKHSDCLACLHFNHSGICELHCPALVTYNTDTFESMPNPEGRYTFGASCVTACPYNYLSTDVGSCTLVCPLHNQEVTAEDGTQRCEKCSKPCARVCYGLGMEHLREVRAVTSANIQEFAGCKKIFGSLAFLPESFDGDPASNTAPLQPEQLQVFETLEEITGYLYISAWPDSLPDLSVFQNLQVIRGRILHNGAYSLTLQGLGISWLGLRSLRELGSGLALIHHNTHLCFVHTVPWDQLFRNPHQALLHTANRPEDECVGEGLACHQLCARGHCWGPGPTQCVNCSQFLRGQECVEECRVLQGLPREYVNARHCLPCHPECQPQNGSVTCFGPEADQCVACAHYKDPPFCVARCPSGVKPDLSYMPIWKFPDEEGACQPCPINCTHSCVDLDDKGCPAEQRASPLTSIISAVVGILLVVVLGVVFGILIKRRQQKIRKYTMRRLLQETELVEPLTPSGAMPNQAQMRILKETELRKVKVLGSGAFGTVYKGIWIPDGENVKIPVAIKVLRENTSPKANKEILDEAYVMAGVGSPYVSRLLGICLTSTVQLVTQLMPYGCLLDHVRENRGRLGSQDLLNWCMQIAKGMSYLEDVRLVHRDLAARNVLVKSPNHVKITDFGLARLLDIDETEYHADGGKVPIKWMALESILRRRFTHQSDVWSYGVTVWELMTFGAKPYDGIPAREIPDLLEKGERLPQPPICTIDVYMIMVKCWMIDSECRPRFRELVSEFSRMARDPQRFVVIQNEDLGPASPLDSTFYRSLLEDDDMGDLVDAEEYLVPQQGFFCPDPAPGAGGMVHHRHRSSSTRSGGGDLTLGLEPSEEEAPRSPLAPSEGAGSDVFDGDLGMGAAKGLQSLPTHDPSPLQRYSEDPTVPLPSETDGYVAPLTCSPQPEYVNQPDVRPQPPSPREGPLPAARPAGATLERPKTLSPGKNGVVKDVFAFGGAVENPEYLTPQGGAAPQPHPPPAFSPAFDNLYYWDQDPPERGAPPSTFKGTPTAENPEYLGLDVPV

Row | SMILES | viability [1] | Her2 level [2] | viability [3] | viability [4] | viability [5] | differential viability (reversal) ([6]; H69AR cells + 2 uM doxorubicin) | viability [6, 9] | viability [6, 10] | inhibition [7] | inhibition [8]
1 | c1nnc(NC2=NCCCCC2)s1 | 91.5% | 112% (inactive) | 91.5% (inactive) | 109% (inactive) | 101% (inactive) | 2.23% (inactive) | 98.5% | 101% | -2.16% (inactive) | -7.5% (inactive)
2 | CCCNC(=O)Nc1ccccc1C(=O)Nc1ccc(OC)cc1 | 85% | 81% (inactive) | 85% (inactive) | 85.7% (inactive) | 94.6% (inactive) | -9.12% (inactive) | 104% | 94.6% | -4.46% (inactive) | -2.3% (inactive)
3 | C=CCC(NCc1ccco1)c1ccc(OC)cc1OC (stereo not given) | 96% | 98.5% (inactive) | 96% (inactive) | 99.1% (inactive) | 93% (inactive) | 7.67% (inactive) | 85.3% | 93% | -4.08% (inactive) | 0.36% (inactive)
4 | O=C(c1ccccc1Cl)N1CCc2ccccc2C1 | 97% | 75% (inactive) | 97% (inactive) | 97.1% (inactive) | 83% (inactive) | 1.55% (inactive) | 81.5% | 83% | -8.49% (inactive) | -5.4% (inactive)
5 | Cn1c(CCNC(=O)c2ccco2)nc2cc(NC(=O)C3CCCCC3)ccc21 | 101% | 114% (inactive) | 101% (inactive) | 78.3% (inactive) | 84.5% (inactive) | 2.02% (inactive) | 82.5% | 84.5% | -8.49% (inactive) | -1.59% (inactive)
6 | c1c2c(cc3sc(N4CCCCC4)nc13)OCCO2 | 98% | 91.5% (inactive) | 98% (inactive) | 87% (inactive) | 75.4% (inactive) | 2.07% (inactive) | 73.3% | 75.4% | -4.93% (inactive) | 7.26% (inactive)
7 | Cc1cccc(CS(=O)(=O)Cc2ccc(C(=O)NCC3CCCO3)o2)c1 (stereo not given) | 85.5% | 108% (inactive) | 85.5% (inactive) | 114% (inactive) | 94.7% (inactive) | -7.89% (inactive) | 103% | 94.7% | -2.89% (inactive) | -4.19% (inactive)
8 | Cn1c(=O)c2c(nc(SCCCC#N)n2Cc2ccccc2F)n(C)c1=O | 79.5% | 84.5% (inactive) | 79.5% (inactive) | 95.8% (inactive) | 71.2% (inactive) | -4.56% (inactive) | 75.8% | 71.2% | -3.47% (inactive) | -3.67% (inactive)
9 | Cc1cnc(C(=O)OCC(=O)Nc2ccc(Oc3ccccc3)cc2)cn1 | 77% | 102% (inactive) | 77% (inactive) | 91.5% (inactive) | 91.9% (inactive) | 9.6% (inactive) | 82.3% | 91.9% | 5.51% (inactive) | -21.7% (inactive)
10 | CCN(CC)S(=O)(=O)c1ccc(Cl)c(C(=O)OC)c1 | 97% | 93% (inactive) | 97% (inactive) | 99% (inactive) | 95.7% (inactive) | 4.65% (inactive) | 91% | 95.7% | -1.87% (inactive) | 2.9% (inactive)
11 | COc1ccccc1N1CCN(C(=O)CSc2nc(-c3ccccc3)cc(=O)[nH]2)CC1 | 87.5% | 124% (inactive) | 87.5% (inactive) | 80.8% (inactive) | 88.1% (inactive) | -1.75% (inactive) | 89.8% | 88.1% | -3.16% (inactive) | -6.83% (inactive)
12 | CCc1ccc(NC(=O)CSc2nnc(Cc3cccn3C)n2-c2ccc(OC)cc2)cc1 | 86% | 75% (inactive) | 86% (inactive) | 61.1% (inactive) | 95.6% (inactive) | -4.31% (inactive) | 99.9% | 95.6% | 1.03% (inactive) | 4.5% (inactive)
13 | COC(=O)CSc1nc2ncc(Cl)cc2[nH]1 | 101% | 92.5% (inactive) | 101% (inactive) | 89.3% (inactive) | 89.8% (inactive) | 1.08% (inactive) | 88.7% | 89.8% | -5.06% (inactive) | 1.15% (inactive)
14 | COCCn1c(C23CC4CC(CC(C4)C2)C3)n[nH]c1=S | 90% | 94.5% (inactive) | 90% (inactive) | 79.5% (inactive) | 77.2% (inactive) | 1.57% (inactive) | 75.6% | 77.2% | -2.34% (inactive) | 1.33% (inactive)
15 | COCCn1c(-c2ccc(OC)c(OC)c2)nc2ccccc21 | 93% | 108% (inactive) | 93% (inactive) | 105% (inactive) | 95.8% (inactive) | 4.81% (inactive) | 91% | 95.8% | -4.67% (inactive) | -5.81% (inactive)
16 | Cc1ccccc1-n1c(=O)cc(NCc2ccc3c(c2)OCO3)[nH]c1=O | 94.5% | 89.5% (inactive) | 94.5% (inactive) | 104% (inactive) | 103% (inactive) | 2.75% (inactive) | 100% | 103% | -2.57% (inactive) | 1.75% (inactive)

Row | SMILES | viability [1] | Her2 level [2] | viability [3] | viability [4] | viability [5] | differential viability (reversal) ([6]; H69AR cells + 2 uM doxorubicin) | viability [6, 9] | viability [6, 10] | inhibition [7] | inhibition [8]
17 | COc1ccc(S(=O)(=O)N2CCCC2C(=O)Nc2ccc(C)cc2)cc1 (stereo not given) | 88% | 105% (inactive) | 88% (inactive) | 92.2% (inactive) | 89.2% (inactive) | -8.78% (inactive) | 98% | 89.2% | -4.86% (inactive) | -4.1% (inactive)
18 | CCC(=O)OCCn1c(=O)c2cc3c(=O)n(CCOC(=O)CC)c(=O)c3cc2c1=O | 99% | 135% (inactive) | 99% (inactive) | 98.3% (inactive) | 87.2% (inactive) | -3.94% (inactive) | 91.1% | 87.2% | 4.55% (inactive) | -4.83% (inactive)
19 | NC(=O)c1nsnc1-c1ccccc1O | 105% | 124% (inactive) | 105% (inactive) | 99.9% (inactive) | 90.2% (inactive) | -6.96% (inactive) | 97.2% | 90.2% | 2.24% (inactive) | 16.8% (inactive)
20 | CCC(C)(C)n1nnnc1C(c1ccncc1)N1CCN(c2cccc(OC)c2)CC1 (stereo not given) | 77.5% | 82.5% (inactive) | 77.5% (inactive) | 91.9% (inactive) | 85.3% (inactive) | -0.525% (inactive) | 85.8% | 85.3% | -2.67% (inactive) | 4.26% (inactive)
21 | COc1ccc(OC)c(NC(=O)C2CCN(c3cc(-c4ccccc4)nc4ncnn34)CC2)c1 | 95.5% | 76.5% (inactive) | 95.5% (inactive) | 71% (inactive) | 75.4% (inactive) | -0.75% (inactive) | 76.1% | 75.4% | -0.66% (inactive) | -0.48% (inactive)
22 | CCCCN(CCCC)CCCNC(=O)CC1Oc2ccc(C)cc2NC1=O (stereo not given) | 102% | 84.5% (inactive) | 102% (inactive) | 78% (inactive) | 90.7% (inactive) | 4.72% (inactive) | 86% | 90.7% | -6.76% (inactive) | -3.17% (inactive)
23 | [N-]=[N+]=CC(=O)CC(c1ccccc1)N1C(=O)c2ccccc2C1=O (stereo not given) | 93.5% | 106% (inactive) | 93.5% (inactive) | 97.8% (inactive) | 103% (inactive) | 5.81% (inactive) | 97% | 103% | -0.91% (inactive) | -4.29% (inactive)
24 | CC(O)c1c(OCc2ccccc2)ncnc1OCc1ccccc1 (stereo not given) | 83.5% | 82.5% (inactive) | 83.5% (inactive) | 59.5% (inactive) | 93.8% (inactive) | 14.6% (inactive) | 79.3% | 93.8% | -2.73% (inactive) | 1.48% (inactive)
25 | O=C(OCc1cc2ccccc2[nH]c1=O)c1ccncc1 | 90.5% | 89% (inactive) | 90.5% (inactive) | 76.4% (inactive) | 79.2% (inactive) | -10.5% (inactive) | 89.7% | 79.2% | -4.34% (inactive) | -2.74% (inactive)
26 | COc1ccc(N(CC(=O)N2c3ccccc3CC2C)S(=O)(=O)c2c(C)noc2C)cc1 (stereo not given) | 88.5% | 88.5% (inactive) | 88.5% (inactive) | 70.3% (inactive) | 83% (inactive) | -16.9% (inactive) | 99.9% | 83% | -4.53% (inactive) | 1.97% (inactive)
27 | CCOC(=O)N1CCC2(O)CCCCC2C1c1ccc(F)cc1 (stereo not given) | 102% | 125% (inactive) | 102% (inactive) | 91.3% (inactive) | 96.8% (inactive) | 8.28% (inactive) | 88.5% | 96.8% | -3.33% (inactive) | 30.8% (active)
28 | O=C(CN(Cc1ccco1)C(=O)CNS(=O)(=O)c1ccc(Cl)cc1)NCc1ccc(F)cc1 | 118% | 106% (inactive) | 118% (inactive) | 83.4% (inactive) | 81.4% (inactive) | -5.12% (inactive) | 86.5% | 81.4% | -0.53% (inactive) | 1.77% (inactive)
29 | CCOC(=O)c1cccc(NC(=O)c2ccco2)c1 | 95.5% | 92.5% (inactive) | 95.5% (inactive) | 114% (inactive) | 91.9% (inactive) | 3.72% (inactive) | 88.1% | 91.9% | -0.77% (inactive) | -1.17% (inactive)
30 | COc1ccc(CNC(=O)CCc2nc(-c3ccccc3F)no2)c(OC)c1 | 80% | 95% (inactive) | 80% (inactive) | 90% (inactive) | 95.9% (inactive) | 3.65% (inactive) | 92.2% | 95.9% | -4.08% (inactive) | -0.17% (inactive)
31 | Cc1cc(C)nc(N2CCC(C(=O)NC3CCCCCC3)CC2)n1 | 92.5% | 99% (inactive) | 92.5% (inactive) | 111% (inactive) | 96.1% (inactive) | 1.6% (inactive) | 94.5% | 96.1% | -4.8% (inactive) | 1.13% (inactive)
32 | CCOCC(=O)Nc1ccc(S(=O)(=O)N2CCOCC2)cc1 | 95% | 85% (inactive) | 95% (inactive) | 92.3% (inactive) | 82.5% (inactive) | 6.46% (inactive) | 76.1% | 82.5% | -4.67% (inactive) | -2.7% (inactive)
